Laboratory results reported in ChEMBL document CHEMBL1135824, “Interaction of designed sulfated flavanoids with antithrombin: lessons on the design of organic activators” (J Med Chem, 2002).

Legend:
[1] = Second order rate constant for antithrombin inhibition of factor Xa in the presence of activator determined
[2] = Non ionic interaction with plasma antithrombin at 25 degree Celsius in 20 mM sodium phosphate buffer at a pH 6.0; assay type: ADME, cell-free
[3] = Observed dissociation constant of interaction with plasma antithrombin at 25 degree Celsius in 20 mM sodium phosphate buffer at a pH 6.0; assay type: ADME, cell-free
How it was run: (§1)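 Human plasma antithrombin (1 µM) with TNS (5 µM) was titrated with the sulfated flavanoid. Buffer was 20 mM sodium phosphate, 0.1 mM EDTA, 0.1% PEG 8000, at pH 6.0 (I 0.025) or 7.4 (I 0.035). Fluorescence decrease was read at 432 nm (excitation 330 nm). KD came from fitting to a quadratic equilibrium binding equation.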

[4] = Non ionic interaction with plasma antithrombin at 25 degree Celsius in 20 mM sodium phosphate buffer at a pH 7.4; assay type: ADME, cell-free
[5] = target: Coagulation factor X (Homo sapiens) (UniProt P00742); test: Second order rate constant for antithrombin inhibition of factor Xa in the presence of activator determined
Chain of Coagulation factor X (Homo sapiens) (P00742 41-179 limits assumed): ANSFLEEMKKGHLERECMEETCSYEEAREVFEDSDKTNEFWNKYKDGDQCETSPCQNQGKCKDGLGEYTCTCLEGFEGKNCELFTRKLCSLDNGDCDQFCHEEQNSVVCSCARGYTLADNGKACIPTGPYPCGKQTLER
Chain of Coagulation factor X (Homo sapiens) (P00742 235-488 limits assumed): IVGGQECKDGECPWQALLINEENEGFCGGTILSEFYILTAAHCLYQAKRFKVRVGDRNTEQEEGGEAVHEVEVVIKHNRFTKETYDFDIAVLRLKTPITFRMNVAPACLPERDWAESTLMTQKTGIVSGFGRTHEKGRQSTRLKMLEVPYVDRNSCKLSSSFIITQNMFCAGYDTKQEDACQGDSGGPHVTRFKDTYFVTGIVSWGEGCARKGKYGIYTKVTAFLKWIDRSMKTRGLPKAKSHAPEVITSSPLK

[6] = Observed dissociation constant of interaction with plasma antithrombin at 25 degree Celsius in 20 mM sodium phosphate buffer at a pH 7.4; assay type: ADME, cell-free
How it was run: as §1

[7] = Effect (0 uM) on second-order rate constant that accelerated inhibition of factor Xa by antithrombin-CS (50 uM)complex
[8] = Dissociation constant of CS-Antithrombin interaction at 25 degree Celsius 20 mM sodium phosphate buffer at pH 6.0 at 0 uM; assay type: functional
[9] = Effect (2 uM)on second-order rate constant that accelerated inhibition of factor Xa by antithrombin-CS (50 uM)complex
[10] = Effect (1 uM) on second-order rate constant that accelerated inhibition of factor Xa by antithrombin-CS (50 uM)complex
[11] = Dissociation constant of CS-Antithrombin interaction at 25 degree Celsius 20 mM sodium phosphate buffer at pH 6.0 at 20 uM; assay type: functional
How it was run: (§2)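 Competitive titration of CS into plasma antithrombin–TNS complex with tetrasaccharide EFGH″ held at a fixed level, much above antithrombin. Competitor levels spanned 0.67–6.7 × its own antithrombin KD. Run at 25 °C in 20 mM sodium phosphate, 0.1 mM EDTA, 0.1% PEG 8000, pH 6.0, I 0.025. Read-out was the decrease in TNS fluorescence with rising CS. Antithrombin was freshly diluted from pH 7.4 stock.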

[12] = Effect (1 uM) on observed rate constant that accelerated inhibition of factor Xa by antithrombin-CS (0 uM) complex
[13] = Dissociation constant of CS-Antithrombin interaction at 25 degree Celsius 20 mM sodium phosphate buffer at pH 6.0 at 30 uM; assay type: functional
How it was run: as §2

[14] = Effect (2 uM)on second-order rate constant that accelerated inhibition of factor Xa by antithrombin-CS (0 uM) complex
[15] = Dissociation constant of CS-Antithrombin interaction at 25 degree Celsius 20 mM sodium phosphate buffer at pH 6.0 at 4.5 uM; assay type: functional
How it was run: as §2

[16] = Effect (4 uM) on second-order rate constant that accelerated inhibition of factor Xa by antithrombin-CS (0 uM) complex
[17] = Effect (4 uM) on second-order rate constant that accelerated inhibition of factor Xa by antithrombin-CS (50 uM)complex
[18] = Dissociation constant of CS-Antithrombin interaction at 25 degree Celsius 20 mM sodium phosphate buffer at pH 6.0 at 3.0 uM; assay type: functional
How it was run: as §2

[19] = Dissociation constant of CS-Antithrombin interaction at 25 degree Celsius 20 mM sodium phosphate buffer at pH 6.0 at 10 uM; assay type: functional
How it was run: as §2

O=S(=O)(O)Oc1cc2c(c(OS(=O)(=O)O)c1)C[C@@H](OS(=O)(=O)O)[C@H](c1ccc(OS(=O)(=O)O)c(OS(=O)(=O)O)c1)O2 (racemic)
kACT [1]: 2770 M⁻¹ s⁻¹ | KD non ionic [2]: 470 µM | Kd [3]: 26.1 µM

O=S(=O)(O)Oc1cc2c(c(OS(=O)(=O)O)c1)C[C@@H](OS(=O)(=O)O)[C@@H](c1ccc(OS(=O)(=O)O)c(OS(=O)(=O)O)c1)O2
Kd [4]: 1100 µM | K ACT [5]: 3380 M⁻¹ s⁻¹ | Kd [2]: 380 µM | Kd [3]: 10.7 µM | Kd [6]: 32.3 µM

CO[C@H]1O[C@H](COS(=O)(=O)O)[C@@H](O[C@H]2O[C@@H](C(=O)O)[C@@H](O[C@H]3O[C@H](COS(=O)(=O)O)[C@@H](O[C@H]4O[C@H](C(=O)O)C[C@H](O)[C@H]4O)[C@H](OS(=O)(=O)O)[C@H]3NS(=O)(=O)O)[C@H](O)[C@H]2OS(=O)(=O)O)[C@H](OS(=O)(=O)O)[C@H]1OS(=O)(=O)O
second-order rate constant [7]: 2000 M⁻¹ s⁻¹ | KCS, APP [8]: 3.5 µM | second-order rate constant [9]: 4700 M⁻¹ s⁻¹ | second-order rate constant [10]: 4300 M⁻¹ s⁻¹ | KCS, APP [11]: 3.2 µM | second-order rate constant [12]: 2400 M⁻¹ s⁻¹ | KCS, APP [13]: 2.1 µM | second-order rate constant [14]: 3200 M⁻¹ s⁻¹ | KCS, APP [15]: 3.5 µM | second-order rate constant [16]: 6400 M⁻¹ s⁻¹ | second-order rate constant [17]: 7400 M⁻¹ s⁻¹ | KCS, APP [18]: 4.8 µM | KCS, APP [19]: 3.1 µM

O=S(=O)(O)Oc1cc2c(c(OS(=O)(=O)O)c1)C[C@H](OS(=O)(=O)O)[C@@H](c1ccc(OS(=O)(=O)O)c(OS(=O)(=O)O)c1)O2
Kd [4]: 2200 µM | K ACT [5]: 6750 M⁻¹ s⁻¹ | Kd [2]: 1000 µM | Kd [3]: 3.5 µM | Kd [6]: 17.9 µM
